DAT uptake mod: modulates human dopamine transporter uptake under cocaine; Q01959; LLC-PK1 hDAT cells, [14C]-dopamine uptake with cocaine IC80; actives deviate in either direction; B-score at 10 µM; 110,000 tested, 1.3% active; AID 449768;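 active = Z score or B-score, a plate-position-corrected score, falls beyond the plate's 99.7% confidence bounds, in either direction; inactive = both scores lie inside the 99.7% bounds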
AP complement: alternative pathway complement inhibition, orthogonal assay | Human serum alternative complement pathway, LPS-coated ELISA, C3 deposition; tested in compound mixtures | inhibition, % at 5 µM | 62,000 tested, 0.08% active | AID 1235;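 active = inhibition above 30% in each of the two pooled mixtures holding the compound, so the lower value exceeds 30%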
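Test system – human serum alternative complement pathway, C3 deposition on LPS-coated wells · Buffer or medium – diluted human serum in Mg2+-EGTA GVB++ · Compound dosing – 5 µM each compound, pools of ten, 50 µM per pool · Schedule – 1 h serum-compound exposure at 37 °C · Measured by – Anti-C3 ELISA, OD 450 nm · Read-out basis – percent inhibition of C3 deposition onto LPS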
WNV protease inh: inhibitors of West Nile virus NS2B-NS3 protease. P06935. WNV NS2B-NS3 protease, fluorogenic substrate Ex360/Em465; hits give low values. z-score (no concentration beside the values). 65,000 tested, 0.18% active; in the data active = z-score below about -3
Target sequence (P06935 1371-1501 limits assumed): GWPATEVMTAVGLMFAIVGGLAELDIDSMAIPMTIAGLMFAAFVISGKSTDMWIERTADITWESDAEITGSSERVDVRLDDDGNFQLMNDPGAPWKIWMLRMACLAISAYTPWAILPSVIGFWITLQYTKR
Target sequence (P06935 1502-1679 limits assumed): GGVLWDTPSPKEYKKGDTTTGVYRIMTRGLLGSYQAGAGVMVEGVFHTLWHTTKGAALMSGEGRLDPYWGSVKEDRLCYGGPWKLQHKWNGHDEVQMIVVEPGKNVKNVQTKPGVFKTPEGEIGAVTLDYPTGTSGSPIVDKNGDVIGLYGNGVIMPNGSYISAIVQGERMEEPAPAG
D1 mod: D1 dopamine receptor (human) allosteric modulation | B-score at 10 µM | 58,000 tested, 5.9% active | P21728 | HEK293 D1, CRE-luciferase, dopamine EC30 potentiation; actives deviate in either direction;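 active = luminescence count or its row- and column-corrected plate score outside the 99.7% band of the plate's sample wells, on either side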
D1 PAM confirm: D1 receptor (human) allosteric modulation, confirmed; shares compounds with D1 mod; HEK293 D1 CRE-luciferase, dopamine EC30 potentiation; hits give high values; luminescence at 10 µM; 2,200 tested, 88% active; AID 642;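 active = luminescence in either of two replicates above the same-plate mean plus 3 SD of the low-dose dopamine control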
D1 no dopamine: D1 (human) signaling in absence of dopamine | shares compounds with D1 mod | 1,900 tested, 0.8% active | HEK293 D1 CRE-luciferase, luminescence, no dopamine; hits give high values | AID 646 | luminescence at 10 µM; in the data active = luminescence above about 3900
Isoprot counter: alters isoproterenol CRE-luciferase response in HEK293 cells; shares compounds with D1 mod; HEK293 D1 CRE-luciferase, isoproterenol EC30 counter-screen; hits give high values; 2,200 tested, 63% active; luminescence at 10 µM;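 active = luminescence in either replicate above plate mean of wells with a partly effective reference agonist dose plus 3 SD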;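 note: isoproterenol raises cAMP through native beta-adrenoceptor Gs so signal bypasses D1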
Numbers stand for hits; n = inactive; x = no result shown. Shown is part of a subset that was picked to be rich in hits.

SMILES | DAT uptake mod | AP complement | WNV protease inh | D1 mod | D1 PAM confirm | D1 no dopamine | Isoprot counter
Cn1c(Cn2c(=O)sc3ccccc32)nnc1SCC(=O)NC1CCCCC1 | n | n | n | x | x | x | x
N#Cc1c2c(nc(N)c1-c1ccccc1)CCCCC2 | n | n | n | 4.5 | 7208 | n | n
OCCn1c(Cl)nc2ccccc21 | n | x | x | x | x | x | x
Cc1c(-c2ccccc2)sc(N)c1C(=O)N1CCOCC1 | n | n | n | n | x | x | x
COc1ccc(CN2C(=O)c3cccnc3C2Nc2ccc(C)cc2)cc1 (stereo unspecified) | n | x | x | x | x | x | x
O=C(NCCc1ccccc1)C1CCN(S(=O)(=O)c2cccc3nsnc23)CC1 | n | n | n | n | x | x | x
CCC1(C)Cc2c(c(=O)n(-c3ccccc3)c3ncnc(N)c23)CO1 (stereo unspecified) | n | n | n | 5.5 | 10848 | x | n
CC(C)Cc1nc(N2CCC(C(N)=O)CC2)c2nnn(Cc3ccccc3)c2n1 | n | x | n | n | x | x | x
CNC(=O)COc1ncnc2sc(C)c(C)c12 | n | x | x | x | x | x | x
CCC(=O)Nc1ccc(NC(=O)CSc2nnnn2-c2cccnc2)cc1C | n | x | x | x | x | x | x
Cc1cc(C(=O)CSc2nnc(-c3ccco3)o2)c(C)n1Cc1ccco1 | n | n | n | n | x | x | x
Cc1cc(C)cc(SCc2noc(C(=O)NCCC(C)C)c2C(=O)NCCC(C)C)c1 | n | x | x | x | x | x | x
Cc1cccc(CCNS(=O)(=O)c2cnc[nH]2)c1 | n | n | n | 4.4 | n | n | n
COc1ccc(C(=O)CSc2ncn[nH]2)cc1OC | n | n | n | 18 | 17148 | n | 3200
COc1cc(Br)cc(-c2nc3c(c(=O)[nH]c(=O)n3Cc3ccccc3)n2C)c1O | n | n | n | 8.2 | 26460 | n | 3668
COc1ccc(-c2csc(NC(C)=O)n2)cc1OC | n | n | n | 6.1 | 10116 | n | 3716
COc1ccccc1C(=O)NCCCn1cc(Br)c(C)n1 | n | n | n | n | x | x | x
COc1ccc(S(=O)(=O)n2nc(OC(=O)c3cccs3)cc2NC(=O)c2cccs2)cc1 | n | x | x | x | x | x | x
COc1ccc(NC(=O)C2CCCN(S(=O)(=O)c3ccc4c(c3)oc(=O)n4C)C2)c(OC)c1 (stereo unspecified) | n | x | x | x | x | x | x
COC(=O)CN(C#N)c1nc(SC)nc(N(C)C)n1 | n | n | n | n | x | x | x
Cc1ccc2nc(NCCO)nc(-c3ccccc3)c2c1 | x | n | n | 14 | 19388 | x | 3656
C/C(Cl)=C/Cn1c(N2CCCC2)nc2c1c(=O)n(C)c(=O)n2C | n | n | n | 8.5 | 7912 | x | n
O=c1c2c(nc3n1CCCCC3)sc1c(O)c(Br)ccc12 | n | x | x | x | x | x | x
O=C(/C=C/Nc1ccccc1)c1ccc(Oc2ncccn2)cc1 | n | x | x | x | x | x | x
CC(C)C(C(=O)NCc1ccco1)N(C(=O)CNS(=O)(=O)c1ccccc1)C1CCCC1 (stereo unspecified) | n | n | n | n | x | x | x
SMILES | DAT uptake mod | AP complement | WNV protease inh | D1 mod | D1 PAM confirm | D1 no dopamine | Isoprot counter
O=C(CN1CCCC1)Nc1ccc(-c2nc3cc(NC(=O)CN4CCCC4)ccc3o2)cc1 | n | n | n | n | x | x | x
COc1ccc(OC)c(S(=O)(=O)n2ccnc2C)c1 | n | x | x | x | x | x | x
O=C(O)C1=C[C@@H](C2CCCCC2)C[C@@H](OCCCCO)O1 | n | x | x | x | x | x | x
CCOC(=O)c1c(/N=C/N(C)C)sc(C(=O)OC)c1C | n | n | n | 3.7 | 8988 | x | 2516
CC(=O)c1c(C)[nH]c(C(=O)OCn2nnc3ccccc3c2=O)c1C | n | n | n | 2.4 | n | x | n
COc1ccc(-c2nnc(-c3ccc(Br)o3)o2)cc1OC | n | n | n | 4.8 | 8496 | n | n
CC(C)CCNC(=O)c1nnc(Cc2ccc(Cl)cc2)o1 | n | x | x | x | x | x | x
NC(=O)c1cc(Br)cc2c3c([nH]c12)CCCC3 | n | n | n | 3.9 | 11200 | n | 3456
Cc1nn(-c2ccccn2)c(C)c1Oc1ccccc1O | n | n | n | 3.8 | n | n | n
CCOc1ccc(-c2[nH]nc3c2C(c2ccc4c(c2)OCO4)C(C#N)=C(N)O3)cc1OC (stereo unspecified) | n | n | n | 2.4 | 10328 | 10840 | 4324
CC(C)CCNC(=O)c1onc(CSc2ccccc2)c1C(=O)NCCC(C)C | n | x | x | x | x | x | x
Nc1ncnc2oc(-c3ccco3)c(-c3ccco3)c12 | n | n | n | 10 | 19128 | 24288 | 3744
O=C(CSc1nnc2scc(-c3ccc(Cl)cc3)n12)NCc1ccc2c(c1)OCO2 | n | n | n | 6.3 | 13884 | n | 6312
CCOc1ccc(-n2c(SC(C)C)nc3c(c2=O)SCC3)cc1 | n | n | n | 14 | 19936 | n | 4596
CSc1ncccc1C(=O)OCn1nnc2ccccc2c1=O | n | n | n | 3.3 | 9044 | n | 3480
CCCCN1CC[C@H]2C=CC[C@@H](C(=O)NCCc3ccccc3)[C@H]2C1=O | n | x | x | x | x | x | x
CCCCN(CC)C(=O)c1ccc(Cl)c(Cl)c1 | n | n | n | 3.8 | 7124 | n | n
C=CCNc1nc2c3ccccc3n(C(C)=O)c2s1 | n | n | n | 6.2 | 7816 | n | 2964
CC1(C)Cc2c(C#N)c(N)n(-c3ccccc3)c(=O)c2CO1 | n | n | n | n | x | x | x
CCOC(=O)c1ccc(NC(=O)C2(c3ccccc3)CCOCC2)cc1 | n | x | x | x | x | x | x
C=CCn1c(N2CCCCCC2)nc2c1c(=O)[nH]c(=O)n2C | n | x | n | 6.4 | 12744 | n | 4560
CCNC(=O)c1c(O)c2ccccc2[nH]c1=O | n | n | n | 11 | 15428 | x | 2876
COc1cc(CN(C(=O)c2ccco2)c2ccc(C)cc2)ccc1O | n | n | n | 9.5 | 13744 | n | 4300
CCOC(=O)c1c(C)c2c(n1C)CCC/C2=N\O | n | n | n | 6.5 | 9680 | n | 5084
Cc1ccc(C)c(CN2C(=O)C3CCCN3c3ccc(S(=O)(=O)N4CCOCC4)cc32)c1 (stereo unspecified) | n | x | x | x | x | x | x
SMILES | DAT uptake mod | AP complement | WNV protease inh | D1 mod | D1 PAM confirm | D1 no dopamine | Isoprot counter
CSc1nnc2c3ccccc3n(Cc3ccccc3)c2n1 | n | n | n | 10 | 15672 | n | 4672
O=C(NCCc1ccccc1)c1ccccc1NS(=O)(=O)N1CCCC1 | n | n | n | n | x | x | x
CCOC(=O)c1c(NC(=O)CSc2nnc(CNc3ccc(Cl)cc3)o2)sc(C)c1C | n | x | x | x | x | x | x
O=C(CSc1nnc2scc(-c3ccccc3)n12)NCc1ccco1 | x | n | n | n | x | x | x
CCOC(=O)c1c(NC(=O)CC)sc(C(C)=O)c1C | n | x | n | 16 | 12336 | n | 3600
CSc1nnc2c3ccccc3n(CCc3ccccc3)c2n1 | n | n | n | n | x | x | x
O=S(=O)(Nc1cc(Cl)ccc1N1CCCCC1)c1cccs1 | n | n | n | 29 | 7016 | n | n

Screening results (PubChem)
